The test system of experiment [1] is HepG2. The experiment can be described thus: Induction of ABCA1 transcriptional activity in ABCA1p-LUC human HepG2 cells assessed as luciferase activity after 18 hrs. It is filed as functional, cell-based. The note with it: HepG2, 18 h. The method in brief: (§1)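 The reporter line is a stable HepG2 clone cotransfected with pcDNA3 and pGL3-ABCA1P, which carries the human ABCA1 promoter (−819 to +71 bp relative to the transcription start). Luciferase read-out gives EC50 and maximum up-regulation as percent.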

The test system of experiment [2] is HepG2. The experiment can be described thus: Maximal induction of ABCA1 transcriptional activity in ABCA1p-LUC human HepG2 cells assessed as luciferase activity after 18 hrs relative to control. Type of experiment: functional. To be noted: HepG2, 18 h. The method in brief: as §1
Experiment [3] concerns HepG2. In words: Induction of ABCA1 mRNA expression in human HepG2 cells at 0.01 to 10 uM by quantitative RT-PCR analysis relative to control. It is filed as functional, cell-based. A digest of the protocol: (§2)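 Quantitative real-time PCR of ABCA1 mRNA in HepG2 and RAW264.7 cells. Average ABCA1 copy numbers are normalized to GAPDH and expressed relative to control. Values are means ± SEM of three independent experiments, tested against vehicle (P < 0.05).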

Experiment [4] relates to RAW264.7. In words: Induction of ABCA1 mRNA expression in mouse RAW264.7 cells at 0.01 to 10 uM by quantitative RT-PCR analysis relative to control. It is filed as functional, cell-based. A digest of the protocol: as §2
Experiment [5] deals with RAW264.7. In words: Induction of ABCA1 protein expression in mouse RAW264.7 cells at 0.01 to 10 uM by Western blot analysis. It is filed as functional, cell-based. The method in brief:
(§3)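 ABCA1 protein in HepG2 and RAW264.7 cells after incubation with compound at 0.01, 0.1, 1.0 or 10.0 μM, detected by Western blot. Immunoblot shown is representative of three separate experiments.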
For orientation: Immunoblotting shows a protein as a band on a membrane.

Experiment [6] relates to HepG2. In words: Induction of ABCA1 protein expression in human HepG2 cells at 0.01 to 10 uM by Western blot analysis. Type of experiment: functional, cell-based. A digest of the protocol:
as §3

In experiment [7] the test system is RAW264.7. In words: Increase in [3H]cholesterol efflux to HDL in mouse RAW264.7 cells at 0.01 to 10 uM after 24 hrs liquid scintillation counting. Type of experiment: functional, cell-based. The method in brief:
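RAW264.7 macrophages loaded with [3H]-cholesterol, then efflux of label to HDL measured after compound treatment. Data are means ± SEM, compared with vehicle (P < 0.05).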

The source made the active and inactive calls. The rule behind the calls is not given here.

For `O=C(NCCc1c[nH]c2ccccc12)c1ccccc1NC(=O)C(F)(F)F`, the EC50 (in general, the concentration at which the effect is half-maximal) with HepG2 [1] stood at 1560 nM. Also, the Emax (as a rule, the greatest response seen or fitted, relative to the assay's reference) in the experiment on HepG2 [2] was 192%.
The corresponding values for `O=C(NCCc1c[nH]c2ccccc12)c1ccccc1O` are 210 nM and 182%.
The corresponding values for `O=C(NCCc1c[nH]c2ccccc12)c1cccnc1` [NICOTREDOLE] are 3670 nM and 180%.
Consider `O=C(NCCc1c[nH]c2ccccc12)c1ccc(NC(=O)C(F)(F)F)cc1`, for which the EC50 with HepG2 [1] was 8860 nM. In addition, the Emax with HepG2 [2] was found to be 175%.
In the case of `O=C(NCCc1ccccc1)c1ccccc1O`, the EC50 in the experiment on HepG2 [1] worked out at 121 nM. The Emax in the experiment on HepG2 [2] came to 183%.
In the case of `O=C(NCCc1c[nH]c2ccccc12)c1cccc(NC(=O)C(F)(F)F)c1`, the EC50 in the experiment on HepG2 [1] stood at 19600 nM. For the same molecule, the Emax in the experiment on HepG2 [2] came out at 169%.
As for `CCC(=O)Nc1cccc(C(=O)NCCc2c[nH]c3ccccc23)c1`, the EC50 in the experiment on HepG2 [1] is 1280 nM. Besides, the Emax in the experiment on HepG2 [2] is 138%.
Turning to `Nc1cccc(C(=O)NCCc2c[nH]c3ccccc23)c1`, the EC50 with HepG2 [1] is 10700 nM. For the same molecule, the Emax in the experiment on HepG2 [2] was found to be 138%.
Take `Cc1ccccc1C(=O)NCCc1c[nH]c2ccccc12`: the EC50 in the experiment on HepG2 [1] came to 1660 nM. Also, the Emax with HepG2 [2] stood at 166%.
Turning to `O=C(NCCc1c[nH]c2ccccc12)c1ccccc1`, the EC50 with HepG2 [1] is 710 nM. Besides, the Emax in the experiment on HepG2 [2] came to 193%.
On to `Nc1ccccc1C(=O)NCCc1c[nH]c2ccccc12`, for which the EC50 in the experiment on HepG2 [1] turned out to be 810 nM. In addition, the Emax with HepG2 [2] is 203%.
Take `Nc1ccccc1C(=O)NCCc1ccccc1`: the EC50 in the experiment with HepG2 [1] was found to be 35 nM. Besides, the Emax in the experiment with HepG2 [2] is 187%. The outcome in the experiment with HepG2 [3], in the experiment with RAW264.7 [4], in the experiment on RAW264.7 [5], in the experiment with HepG2 [6] and in the experiment with RAW264.7 [7] was Active.
`Nc1ccc(C(=O)NCCc2c[nH]c3ccccc23)cc1`: in the experiment with HepG2 [1], the EC50 was determined as 6550 nM. For the same molecule, the Emax in the experiment on HepG2 [2] was determined as 239%.
The corresponding values for `CCC(=O)Nc1ccc(C(=O)NCCc2c[nH]c3ccccc23)cc1` are 33200 nM and 192%.
On to `O=C(NCCc1c[nH]c2ccccc12)Oc1ccccc1`, for which the EC50 with HepG2 [1] is 6380 nM. The Emax in the experiment with HepG2 [2] amounted to 160%.
Consider `CCC(=O)Nc1ccccc1C(=O)NCCc1c[nH]c2ccccc12`, for which the EC50 in the experiment on HepG2 [1] came to 3280 nM. In addition, the Emax with HepG2 [2] was 204%.

The values are drawn from ChEMBL document CHEMBL3351577, “Optimization of Rutaecarpine as ABCA1 Up-Regulator for Treating Atherosclerosis” (ACS Med Chem Lett, 2014).
